Results gathered from unrelated publications.
Lines come from different studies, so protocols differ.
ARAF: Serine/threonine-protein kinase A-Raf (ARAF, Homo sapiens, UniProt P10398)
PFF0160c: Dihydroorotate dehydrogenase (quinone), mitochondrial (PFF0160c, Plasmodium falciparum, UniProt Q08210)
PPO3: PPO3 (Agaricus bisporus, UniProt C7FF04)
BMX: Cytoplasmic tyrosine-protein kinase BMX (BMX, Homo sapiens, UniProt P51813)
KDM1A: Lysine-specific histone demethylase 1A (KDM1A, Homo sapiens, UniProt O60341)
PDE5A: cGMP-specific 3',5'-cyclic phosphodiesterase (PDE5A, Homo sapiens, UniProt O76074)
HDAC2: Histone deacetylase 2 (HDAC2, Homo sapiens, UniProt Q92769)
MEP1A: Meprin A subunit alpha (MEP1A, Homo sapiens, UniProt Q16819)

Structure (SMILES) | target | effect on | mode | technique | notes | IC50
CCOCc1nc(O)c(-c2nnc(Cc3ccc(Cl)cn3)o2)c(O)c1-c1c(OC)cccc1OC | Adenosine receptor A2a (ADORA2A, Homo sapiens, UniProt P29274) | ligand displacement | – | radioligand | – | > 30000 nM
O=C1Nc2ccc(I)cc2/C1=C/c1cc(Br)c(O)c(Br)c1 | ARAF | enzyme activity | inhibitor | radiometric | – | 15.4 nM
Cc1cc(Nc2ccc(S(F)(F)(F)(F)F)cc2)n2nc(CC(C)C)nc2n1 | PFF0160c | enzyme activity | inhibitor | – | – | > 10000 nM
Cc1ccc(C(C)C)cc1NC(=O)COC(=O)c1ccc(O)c(O)c1 | PPO3 | enzyme activity | inhibitor | – | – | 11000 nM
Cc1ccc(NC(=O)c2ccc(C)c(C(F)(F)F)c2)cc1C#Cc1nn(C2CCC(O)CC2)c2ncnc(N)c12 (stereo not drawn) | BMX | enzyme activity | inhibitor | radiometric | – | 21 nM
CCCSc1nc(Sc2nc3ccccc3s2)c2nnn(CCO)c2n1 | KDM1A | enzyme activity | inhibitor | fluorescence | – | 847 nM
Cc1cnc(-c2ccc(-c3ccc(NC(=O)Nc4c(F)cc(F)cc4F)cc3F)c3c2C(=O)NC3)[nH]1 | BMX | enzyme activity | inhibitor | – | – | 14.4 nM
COC(=O)[C@H]1Cc2c([nH]c3ccccc23)[C@@H](c2ccc(OC)c(OC)c2)N1C(=O)CCl | PDE5A | enzyme activity | inhibitor | FP | – | > 10000 nM
CNCCOc1nc2nc(C)cc(Nc3ccc(S(F)(F)(F)(F)F)cc3)n2n1 | PFF0160c | enzyme activity | inhibitor | – | – | > 10000 nM
CCCON(Cc1ccc(C(=O)NO)cc1)C(=O)Nc1ccc(N(C)C)cc1 | HDAC2 | enzyme activity | inhibitor | fluorescence | – | 1140 nM
O=C(CCN(Cc1ccc(Cl)cc1F)Cc1ccc(Cl)c(O)c1F)NO | MEP1A | enzyme activity | inhibitor | – | – | 215 nM
CCCC[C@H](NC(=O)[C@H](C)c1c(C)[nH]c2ccc(O)cc12)c1ncc(-c2cc3ccccc3nc2OC)[nH]1 | Cannabinoid receptor 1 (CNR1, Homo sapiens, UniProt P21554) | cell-free assay | – | – | – | 9750 nM
O=C(CCN(Cc1ccncc1)Cc1ccc(Cl)c(O)c1F)NO | MEP1A | enzyme activity | inhibitor | – | – | 646 nM
Cc1cc(Nc2ccc(C(F)(F)F)cc2)c2ccccc2n1 | PFF0160c | enzyme activity | inhibitor | – | – | 980 nM
CNCCOc1nc2nc(C)cc(Nc3ccc(Cl)cc3)n2n1 | PFF0160c | enzyme activity | inhibitor | – | – | > 10000 nM
CCCSc1nc(Sc2nncs2)c2nnn(CCO)c2n1 | KDM1A | enzyme activity | inhibitor | fluorescence | – | 1050 nM
CN(C)CCOc1ccc(-c2nc(-c3ccncc3)c(-c3ccc4c(c3)CC/C4=N\O)[nH]2)cc1 | ARAF | enzyme activity | inhibitor | – | lysate | > 10000 nM
CC(=O)N[C@@H](CC(=O)O)C(=O)N[C@@H](CCC(=O)O)C(=O)N[C@H](C(=O)N[C@H](C=O)CC(=O)O)C(C)C | Caspase-6 (CASP6, Homo sapiens, UniProt P55212) | enzyme activity | inhibitor | – | – | 23.2 nM
CCCSc1nc(Sc2nnnn2C)c2nnn(CCc3c[nH]c4ccccc34)c2n1 | KDM1A | enzyme activity | inhibitor | fluorescence | – | 253 nM
CC/C=C\C/C=C\C/C=C\C/C=C\C/C=C\CCCC(=O)O | Deoxyribonuclease-1 (DNASE1, Bos taurus, UniProt P00639) | enzyme activity | inhibitor | – | – | > 100000 nM
Cc1cnc(Nc2ccc(N3CCN(C)CC3)cc2)nc1Nc1cccc(S(=O)(=O)NC(C)(C)C)c1 | Aurora kinase B (AURKB, Homo sapiens, UniProt Q96GD4) | enzyme activity | inhibitor | mobility shift | – | 33 nM

Structure (SMILES) | target | effect on | mode | technique | notes | IC50
CNCCc1nc2nc(C)cc(Nc3cccc(Cl)c3)n2n1 | PFF0160c | enzyme activity | inhibitor | – | – | > 10000 nM
Nc1nc(N)c(N=Nc2ccccc2[N+](=O)[O-])c(N)n1 | PPO3 | enzyme activity | inhibitor | absorbance | – | 34100 nM
Cc1ccc(C(C)C)cc1NC(=O)COC(=O)c1ccc(O)cc1O | PPO3 | enzyme activity | inhibitor | – | – | 1800 nM
CC(C)(C)N1C(=O)[C@H]2Cc3c([nH]c4ccccc34)[C@H](c3cccnc3)N2C1=O | PDE5A | enzyme activity | inhibitor | FP | – | 4750 nM
Cc1cc(Nc2ccc(Cl)cc2)n2nc(CCN)nc2n1 | PFF0160c | enzyme activity | inhibitor | – | – | > 10000 nM
CN1C(=O)c2c(nn(Cc3ccc(-c4cccc(F)n4)cc3)c2Nc2ccccc2)N2C1=N[C@@H]1CCC[C@@H]12 | PDE5A | enzyme activity | inhibitor | – | – | > 100 nM
COc1ccc(C2=NN(C3CCCCCC3)C(=O)[C@@H]3CC=CC[C@H]23)cc1-c1ccc(C(N)=O)cc1 (relative stereo) | 3',5'-cyclic-AMP phosphodiesterase 4A (PDE4A, Homo sapiens, UniProt P27815) | enzyme activity | inhibitor | – | – | 251 nM
Cc1ccc(COc2ccc3c(c2)NC(=C(C#N)C(=O)c2ccc(Cl)cc2Cl)NC3=O)cc1 | Cytoplasmic dynein 1 heavy chain 1 (DYNC1H1, Homo sapiens, UniProt Q14204) | ATPase activity | inhibitor | – | – | 280000 nM
Cc1ccc(C(C)C)cc1NC(=O)COC(=O)c1cc(O)cc(O)c1 | PPO3 | enzyme activity | inhibitor | – | – | 20200 nM
CN1CCN(c2ccc(Nc3ncc4cc(C#N)c(=O)n(C5CCCC5)c4n3)cc2)CC1 | Tyrosine-protein kinase TXK (TXK, Homo sapiens, UniProt P42681) | enzyme activity | inhibitor | – | – | 638 nM
O=C1[C@H]2Cc3c([nH]c4ccccc34)[C@@H](c3cccnc3)N2C(=O)N1c1ccc(Cl)cc1 | PDE5A | enzyme activity | inhibitor | FP | – | 4990 nM
C[C@@H]1Cc2ccccc2N1C(=O)NCCCCN(C)[C@@H]1Cc2cccc3[nH]c(=O)n(c23)C1 | 5-hydroxytryptamine receptor 2A (HTR2A, Homo sapiens, UniProt P28223) | ligand displacement | – | radioligand | – | 3700 nM
CCN1C(=O)[C@@H]2Cc3c([nH]c4ccccc34)[C@@H](c3cccnc3)N2C1=O | PDE5A | enzyme activity | inhibitor | FP | – | 150 nM
Cc1cc(Nc2cccc(Cl)c2)n2nc(CN(C)C)nc2n1 | PFF0160c | enzyme activity | inhibitor | – | – | > 10000 nM
CCCCc1ccc(-c2ccc(-c3cc(C(=O)O)c4cc(Cl)cc(Cl)c4n3)o2)cc1 | Eukaryotic initiation factor 4A-I (EIF4A1, Homo sapiens, UniProt P60842) | ATPase activity | inhibitor | absorbance | – | 52100 nM
O=C(NC1CC2(C1)CN(C(=O)c1cc3ccccc3c(=O)[nH]1)C2)c1c[nH]nn1 | Poly [ADP-ribose] polymerase 1 (PARP1, Homo sapiens, UniProt P09874) | enzyme activity | inhibitor | – | – | 1280 nM
CNCCc1nc2nc(C)cc(Nc3ccc(Cl)cc3)n2n1 | PFF0160c | enzyme activity | inhibitor | – | – | > 10000 nM
CCN1C(=O)[C@@H]2Cc3c([nH]c4ccccc34)[C@@H](c3ccc(OC)c(OC)c3)N2C1=O | PDE5A | enzyme activity | inhibitor | FP | – | 13700 nM
CC(C)C[C@H]1CC(=O)N[C@@H](C)C(=O)N[C@@H](CCCCCC(=O)O)C(=O)N[C@@H](Cc2c[nH]c3ccccc23)C(=O)N1 | HDAC2 | enzyme activity | inhibitor | – | – | 200 nM
Cc1cc(Nc2cccc(Cl)c2)n2[nH]c(=O)nc2n1 | PFF0160c | enzyme activity | inhibitor | – | – | > 10000 nM
COc1ccc(N=Nc2c(N)nc(N)nc2Cl)cc1 | PPO3 | enzyme activity | inhibitor | absorbance | – | 28000 nM
